Results from paper PMC4929832 (Nature, 2016).
pEC50, pIC50: −log10 of the molar value.

Tests used:
GSK-3-ALPHA = GSK-3-ALPHA (Homo sapiens, UniProt P49840); experiment: kinase panel; format: biochemical
FLT-4 = FLT-4 (Homo sapiens, UniProt P35916); experiment: kinase panel; format: biochemical
LYNB = LYNB (Homo sapiens, UniProt P07948); experiment: kinase panel; format: biochemical
ROCK2 = ROCK2 (Homo sapiens, UniProt O75116); experiment: kinase panel; format: biochemical
H1975 cells = experiment: Proliferation assay; format: cell-based
Procedure, shortened: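 Cells were maintained in 10% FBS/RPMI with penicillin/streptomycin and plated at 500 cells/well in 10% FBS RPMI. Serially diluted test compound was pin-transferred. Viability was read after 3 days by CellTiter-Glo luminescence and normalized to 0.1% DMSO-treated cells and empty wells. EC50 was obtained by non-linear regression curve fitting.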

NEK1 = NEK1 (Homo sapiens, UniProt Q96PY6); experiment: kinase panel; format: biochemical
CHEK1 = CHEK1 (Homo sapiens, UniProt O14757); experiment: kinase panel; format: biochemical
MAPKAPK2 = MAPKAPK2 (Homo sapiens, UniProt P49137); experiment: kinase panel; format: biochemical
CDK2-CYCLINA = CDK2-CYCLINA (Homo sapiens, UniProt P24941); experiment: kinase panel; format: biochemical
BRSK1 = BRSK1 (Homo sapiens, UniProt Q8TDC3); experiment: kinase panel; format: biochemical
PPARgamma Receptor = PPARgamma Receptor (Homo sapiens, UniProt P37231); experiment: PPARgamma Receptor antagonist assay; format: cell-based
AKT3 = AKT3 (Homo sapiens, UniProt Q9Y243); experiment: kinase panel; format: biochemical
INSR = INSR (Homo sapiens, UniProt P06213); experiment: kinase panel; format: biochemical
CAMK2D = CAMK2D (Homo sapiens, UniProt Q13557); experiment: kinase panel; format: biochemical
Serotonin 5HT2A = Serotonin 5HT2A (Homo sapiens, UniProt P28223); experiment: Serotonin 5HT2A calcium flux assay; format: cell-based
BTK = BTK (Homo sapiens, UniProt Q06187); experiment: kinase panel; format: biochemical
PHK-GAMMA2 = PHK-GAMMA2 (Homo sapiens, UniProt P15735); experiment: kinase panel; format: biochemical
SPHK2 = SPHK2 (Homo sapiens, UniProt Q9NRA0); experiment: kinase panel; format: biochemical
TRKB = TRKB (Homo sapiens, UniProt Q16620); experiment: kinase panel; format: biochemical
ITK = ITK (Homo sapiens, UniProt Q08881); experiment: kinase panel; format: biochemical
GSK-3-BETA = GSK-3-BETA (Homo sapiens, UniProt P49841); experiment: kinase panel; format: biochemical
RET = RET (Homo sapiens, UniProt P07949); experiment: kinase panel; format: biochemical
PAK6 = PAK6 (Homo sapiens, UniProt Q9NQU5); experiment: kinase panel; format: biochemical
SYK = SYK (Homo sapiens, UniProt P43405); experiment: kinase panel; format: biochemical
CDK1 = CDK1 (Homo sapiens, UniProt P06493); experiment: kinase panel; format: biochemical
CK1-GAMMA2 = CK1-GAMMA2 (Homo sapiens, UniProt P78368); experiment: kinase panel; format: biochemical
MEK1 = MEK1 (Homo sapiens, UniProt Q02750); experiment: kinase panel; format: biochemical
FRAP1 = FRAP1 (Homo sapiens, UniProt P42345); experiment: kinase panel; format: biochemical
[1] = tested on: EGFR signaling in L858R/T790M/C797S mice; experiment: Pharmacodynamic study, western blotting of tumor nodules; format: in vivo, mouse; conditions: EAI045 in combination with cetuximab, 2 doses
Procedure, shortened: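 Transgenic mice were induced at 6 weeks: exon19del/T790M by doxycycline diet, L858R/T790M/C797S by intranasal Ad-Cre. […] Tumor nodules were lysed and protein-equalized for western blotting. Bands were detected by HRP chemiluminescence. Multiple independent tumors were analyzed.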

NEK2 = NEK2 (Homo sapiens, UniProt P51955); experiment: kinase panel; format: biochemical
ERB-B2 = ERB-B2 (Homo sapiens, UniProt P04626); experiment: kinase panel; format: biochemical
[2] = target: Norepinephrine Transporter (Homo sapiens, UniProt P23975); experiment: Norepinephrine Transporter assay; format: binding
JNK3 = JNK3 (Homo sapiens, UniProt P53779); experiment: kinase panel; format: biochemical
Dopamine Transporter = Dopamine Transporter (Homo sapiens, UniProt Q01959); experiment: Dopamine Transporter assay; format: binding
FGFR4 = FGFR4 (Homo sapiens, UniProt P22455); experiment: kinase panel; format: biochemical
MST4 = MST4 (Homo sapiens, UniProt Q9P289); experiment: kinase panel; format: biochemical

Chain of INSR (P06213 28-1382): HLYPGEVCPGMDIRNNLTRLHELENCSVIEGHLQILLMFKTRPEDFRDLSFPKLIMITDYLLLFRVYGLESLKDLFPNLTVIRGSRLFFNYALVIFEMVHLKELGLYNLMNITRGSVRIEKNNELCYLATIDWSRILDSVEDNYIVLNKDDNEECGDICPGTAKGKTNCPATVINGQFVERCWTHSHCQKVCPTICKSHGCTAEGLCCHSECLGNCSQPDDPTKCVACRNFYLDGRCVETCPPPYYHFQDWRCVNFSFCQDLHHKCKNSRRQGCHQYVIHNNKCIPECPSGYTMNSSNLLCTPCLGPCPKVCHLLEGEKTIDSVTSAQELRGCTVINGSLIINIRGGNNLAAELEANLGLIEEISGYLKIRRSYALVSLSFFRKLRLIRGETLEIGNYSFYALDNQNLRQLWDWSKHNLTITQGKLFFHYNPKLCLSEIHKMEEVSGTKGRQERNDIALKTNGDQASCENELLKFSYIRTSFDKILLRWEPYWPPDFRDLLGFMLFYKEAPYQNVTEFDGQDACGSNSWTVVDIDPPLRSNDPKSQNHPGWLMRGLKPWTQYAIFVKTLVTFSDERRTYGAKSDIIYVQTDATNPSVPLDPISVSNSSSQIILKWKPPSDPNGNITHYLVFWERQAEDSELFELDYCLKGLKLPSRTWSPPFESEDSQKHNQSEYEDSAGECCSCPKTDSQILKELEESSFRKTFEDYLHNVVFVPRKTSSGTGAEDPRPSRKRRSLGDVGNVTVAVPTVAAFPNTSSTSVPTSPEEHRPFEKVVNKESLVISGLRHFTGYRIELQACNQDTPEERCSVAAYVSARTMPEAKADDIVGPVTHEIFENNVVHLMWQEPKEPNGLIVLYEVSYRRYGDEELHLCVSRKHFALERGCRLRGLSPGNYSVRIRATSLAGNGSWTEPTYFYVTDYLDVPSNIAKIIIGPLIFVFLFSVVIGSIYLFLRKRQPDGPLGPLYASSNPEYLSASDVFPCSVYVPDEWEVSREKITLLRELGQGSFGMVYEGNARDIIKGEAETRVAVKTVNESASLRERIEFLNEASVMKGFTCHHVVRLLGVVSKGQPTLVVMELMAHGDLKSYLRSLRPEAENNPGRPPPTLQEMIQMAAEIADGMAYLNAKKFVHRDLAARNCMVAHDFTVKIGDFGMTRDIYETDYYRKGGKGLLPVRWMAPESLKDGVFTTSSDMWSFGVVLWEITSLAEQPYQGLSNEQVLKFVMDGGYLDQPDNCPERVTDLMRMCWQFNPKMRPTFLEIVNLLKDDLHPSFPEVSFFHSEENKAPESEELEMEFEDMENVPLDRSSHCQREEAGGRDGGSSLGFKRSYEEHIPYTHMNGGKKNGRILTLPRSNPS
Chain of Serotonin 5HT2A (P28223 whole entry): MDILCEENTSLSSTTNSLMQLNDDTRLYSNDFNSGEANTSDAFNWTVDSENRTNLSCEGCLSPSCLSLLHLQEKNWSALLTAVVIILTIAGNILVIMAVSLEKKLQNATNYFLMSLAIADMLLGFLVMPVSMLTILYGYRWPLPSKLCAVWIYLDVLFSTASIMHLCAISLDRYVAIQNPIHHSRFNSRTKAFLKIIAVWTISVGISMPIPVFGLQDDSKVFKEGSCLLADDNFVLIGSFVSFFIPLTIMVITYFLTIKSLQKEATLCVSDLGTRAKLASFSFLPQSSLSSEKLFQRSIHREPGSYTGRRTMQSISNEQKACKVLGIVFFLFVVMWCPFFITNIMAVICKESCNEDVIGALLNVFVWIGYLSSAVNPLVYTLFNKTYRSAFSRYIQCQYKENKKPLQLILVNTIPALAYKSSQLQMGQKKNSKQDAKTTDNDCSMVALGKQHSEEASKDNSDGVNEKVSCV
Chain of ITK (Q08881 whole entry): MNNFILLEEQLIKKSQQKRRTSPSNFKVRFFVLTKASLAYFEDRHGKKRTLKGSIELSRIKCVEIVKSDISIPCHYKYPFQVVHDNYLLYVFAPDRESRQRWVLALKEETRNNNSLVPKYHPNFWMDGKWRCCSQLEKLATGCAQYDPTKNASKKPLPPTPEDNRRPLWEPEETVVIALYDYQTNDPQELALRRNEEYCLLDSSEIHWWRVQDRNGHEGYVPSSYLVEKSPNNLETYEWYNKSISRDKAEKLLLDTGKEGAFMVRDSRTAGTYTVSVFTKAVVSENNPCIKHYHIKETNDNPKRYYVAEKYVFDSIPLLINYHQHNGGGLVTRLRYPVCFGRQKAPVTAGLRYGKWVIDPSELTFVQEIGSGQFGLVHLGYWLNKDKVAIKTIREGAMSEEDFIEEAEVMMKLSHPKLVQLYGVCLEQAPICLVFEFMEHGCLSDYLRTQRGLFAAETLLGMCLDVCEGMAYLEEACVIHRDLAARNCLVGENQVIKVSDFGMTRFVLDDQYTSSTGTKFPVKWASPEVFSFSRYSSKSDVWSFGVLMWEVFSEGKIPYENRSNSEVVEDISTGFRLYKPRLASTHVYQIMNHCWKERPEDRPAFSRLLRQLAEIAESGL
Chain of MAPKAPK2 (P49137 whole entry): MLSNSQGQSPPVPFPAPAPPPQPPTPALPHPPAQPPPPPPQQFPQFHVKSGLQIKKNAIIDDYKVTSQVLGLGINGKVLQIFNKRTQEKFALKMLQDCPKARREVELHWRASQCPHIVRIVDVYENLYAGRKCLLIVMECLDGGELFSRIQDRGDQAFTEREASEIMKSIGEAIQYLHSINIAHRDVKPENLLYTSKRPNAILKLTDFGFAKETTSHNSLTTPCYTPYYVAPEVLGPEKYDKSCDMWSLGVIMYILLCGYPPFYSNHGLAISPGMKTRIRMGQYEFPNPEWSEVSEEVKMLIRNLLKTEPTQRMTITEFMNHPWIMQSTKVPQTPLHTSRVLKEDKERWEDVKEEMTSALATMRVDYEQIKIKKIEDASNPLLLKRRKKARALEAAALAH
Chain of PPARgamma Receptor (P37231 whole entry): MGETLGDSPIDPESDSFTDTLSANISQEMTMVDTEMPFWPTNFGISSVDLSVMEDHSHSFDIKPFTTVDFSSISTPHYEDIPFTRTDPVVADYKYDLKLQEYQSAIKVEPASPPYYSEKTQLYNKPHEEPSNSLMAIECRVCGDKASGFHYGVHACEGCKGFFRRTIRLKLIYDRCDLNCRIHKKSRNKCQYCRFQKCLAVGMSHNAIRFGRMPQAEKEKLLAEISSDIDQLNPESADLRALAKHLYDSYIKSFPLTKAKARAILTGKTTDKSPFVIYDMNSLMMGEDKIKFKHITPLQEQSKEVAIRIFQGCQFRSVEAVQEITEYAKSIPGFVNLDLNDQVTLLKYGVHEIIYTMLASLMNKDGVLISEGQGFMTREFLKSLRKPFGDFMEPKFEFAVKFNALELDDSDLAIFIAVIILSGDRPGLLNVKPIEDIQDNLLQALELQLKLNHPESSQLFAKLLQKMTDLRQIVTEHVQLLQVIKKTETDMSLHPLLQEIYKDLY
Chain of BRSK1 (Q8TDC3 whole entry): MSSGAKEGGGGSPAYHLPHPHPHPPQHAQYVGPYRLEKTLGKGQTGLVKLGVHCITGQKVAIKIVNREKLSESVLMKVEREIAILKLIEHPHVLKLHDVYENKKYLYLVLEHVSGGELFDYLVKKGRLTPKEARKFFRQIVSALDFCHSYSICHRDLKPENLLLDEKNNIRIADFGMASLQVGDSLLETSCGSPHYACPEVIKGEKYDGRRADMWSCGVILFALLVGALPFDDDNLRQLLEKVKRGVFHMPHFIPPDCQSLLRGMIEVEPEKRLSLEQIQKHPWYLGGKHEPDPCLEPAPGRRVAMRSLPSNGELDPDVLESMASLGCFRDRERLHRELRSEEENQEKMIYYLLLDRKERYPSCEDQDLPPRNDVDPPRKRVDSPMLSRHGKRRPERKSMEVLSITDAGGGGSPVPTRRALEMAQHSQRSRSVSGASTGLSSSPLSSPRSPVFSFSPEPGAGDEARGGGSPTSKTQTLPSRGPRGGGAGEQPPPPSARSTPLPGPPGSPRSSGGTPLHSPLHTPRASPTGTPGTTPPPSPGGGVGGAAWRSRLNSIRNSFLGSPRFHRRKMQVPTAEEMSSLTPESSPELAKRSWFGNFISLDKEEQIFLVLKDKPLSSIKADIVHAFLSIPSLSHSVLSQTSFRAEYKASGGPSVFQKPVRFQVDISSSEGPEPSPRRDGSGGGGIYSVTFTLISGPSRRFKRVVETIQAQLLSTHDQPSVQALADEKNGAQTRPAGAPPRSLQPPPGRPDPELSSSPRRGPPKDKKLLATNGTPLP
Chain of NEK2 (P51955 whole entry): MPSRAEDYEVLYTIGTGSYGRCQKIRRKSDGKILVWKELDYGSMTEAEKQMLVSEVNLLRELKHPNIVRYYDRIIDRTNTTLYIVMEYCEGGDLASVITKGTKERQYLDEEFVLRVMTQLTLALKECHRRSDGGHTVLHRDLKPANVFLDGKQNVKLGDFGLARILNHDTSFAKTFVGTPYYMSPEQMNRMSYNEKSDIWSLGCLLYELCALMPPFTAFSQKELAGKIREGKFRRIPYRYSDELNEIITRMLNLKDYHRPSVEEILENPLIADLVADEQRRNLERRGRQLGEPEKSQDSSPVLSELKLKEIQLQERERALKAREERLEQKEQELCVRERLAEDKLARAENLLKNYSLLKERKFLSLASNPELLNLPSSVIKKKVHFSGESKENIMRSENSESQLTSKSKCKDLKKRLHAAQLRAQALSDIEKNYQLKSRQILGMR
Chain of JNK3 (P53779 whole entry): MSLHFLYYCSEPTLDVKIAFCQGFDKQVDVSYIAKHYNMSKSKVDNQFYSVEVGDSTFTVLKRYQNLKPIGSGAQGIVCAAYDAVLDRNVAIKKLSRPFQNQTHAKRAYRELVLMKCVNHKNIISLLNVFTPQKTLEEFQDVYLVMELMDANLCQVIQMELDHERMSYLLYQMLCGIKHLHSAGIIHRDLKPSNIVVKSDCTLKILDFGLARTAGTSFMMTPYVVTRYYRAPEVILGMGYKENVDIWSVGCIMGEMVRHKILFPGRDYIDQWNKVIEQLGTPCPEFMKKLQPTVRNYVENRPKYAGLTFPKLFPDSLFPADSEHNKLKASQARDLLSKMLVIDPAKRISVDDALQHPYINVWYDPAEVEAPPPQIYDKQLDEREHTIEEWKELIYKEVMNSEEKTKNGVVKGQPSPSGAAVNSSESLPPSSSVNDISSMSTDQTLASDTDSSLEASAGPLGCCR

O=C(Nc1nccs1)C(c1cc(F)ccc1O)N1Cc2ccccc2C1=O (stereo not shown) [EAI045, 2-(5-fluoro-2-hydroxyphenyl)-2-(1-oxo-2,3-dihydro-1H-isoindol-2-yl)-N-(1,3-thiazol-2-yl)acetamide]
inhibition at 1 µM (GSK-3-ALPHA): 6%
inhibition at 1 µM (FLT-4): 1%
inhibition at 1 µM (LYNB): 3%
inhibition at 1 µM (ROCK2): 0%
anti-proliferative effect (H1975 cells; H1975, concentrations as high as 10 μM): no anti-proliferative effect
pEC50 (H1975 cells; Homo sapiens, NCI-H1975, 72 h, read-out: EC50 Proliferation): < 5.00
inhibition at 1 µM (NEK1): 0%
inhibition at 1 µM (CHEK1): 0%
inhibition at 1 µM (MAPKAPK2): 0%
inhibition at 1 µM (CDK2-CYCLINA): 1%
inhibition at 1 µM (BRSK1): 0%
pIC50 (PPARgamma Receptor): < 4.52
inhibition at 1 µM (AKT3): 0%
inhibition at 1 µM (INSR): 0%
inhibition at 1 µM (CAMK2D): 4%
pIC50 (Serotonin 5HT2A): < 4.52
inhibition at 1 µM (BTK): 0%
inhibition at 1 µM (PHK-GAMMA2): 0%
inhibition at 1 µM (SPHK2): 0%
inhibition at 1 µM (TRKB): 3%
inhibition at 1 µM (ITK): 0%
inhibition at 1 µM (GSK-3-BETA): 0%
inhibition at 1 µM (RET): 0%
inhibition at 1 µM (PAK6): 0%
inhibition at 1 µM (SYK): 0%
inhibition at 1 µM (CDK1): 2%
inhibition at 1 µM (CK1-GAMMA2): 0%
inhibition at 1 µM (MEK1): 0%
inhibition at 1 µM (FRAP1): 0%
phosphorylation of EGFR and downstream signaling proteins in tumors [1]: effectively inhibited
inhibition at 1 µM (NEK2): 2%
inhibition at 1 µM (ERB-B2): 4%
pIC50 [2]: < 4.52
inhibition at 1 µM (JNK3): 0%
pIC50 (Dopamine Transporter): < 4.52
inhibition at 1 µM (FGFR4): 0%
inhibition at 1 µM (MST4): 0%
